In ChEMBL document CHEMBL1126127, “Nonprostanoid prostacyclin mimetics. 2. 4,5-Diphenyloxazole derivatives” (J Med Chem, 1992) one finds IC50 data, which are given here for 53 compounds.

pIC50: −log10 of the molar value.

The assay can be described thus: Inhibition of ADP-induced human platelet aggregation. In kind it is functional. The essentials: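 ADP-induced aggregation of human platelets measured in platelet-rich plasma by aggregometry. Protocol follows earlier reports. IC50 values come from a single experiment or from the mean of duplicates.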

For orientation: pIC50 means the negative decadic logarithm of the IC50, by convention in mol/L. Lower therefore signals a large IC50. `O=C(O)c1cccc(OCCCc2nc(-c3ccccc3)c(-c3ccccc3)o2)c1`: the pIC50 was < 4.10.

On to `O=C(O)COc1cccc(-c2nc(-c3ccccc3)c(-c3ccccc3)o2)c1`, for which the negative-log IC50 (pIC50) was < 4.08.

In turn, `c1ccc(-c2nc(CCc3cccc(OCC4N=NN=N4)c3)oc2-c2ccccc2)cc1` had a negative-log IC50 (pIC50) of 5.82.

Turning to `O=C(O)CCCCOc1ccccc1Cc1nc(-c2ccccc2)c(-c2ccccc2)o1`, the pIC50 is < 4.13.

In turn, `O=C(O)COc1cccc(/C=C/c2nc(-c3ccccc3)c(-c3ccccc3)o2)c1` gave a pIC50 of 4.89.

`O=C(O)c1cccc(OCCCCc2nc(-c3ccccc3)c(-c3ccccc3)o2)c1`: the pIC50 was < 4.11.

`O=C(O)CCCCCCCCc1nc(-c2ccccc2)c(-c2ccccc2)o1` showed a pIC50 of 5.60.

For the compound `O=C(O)COc1ccccc1CCc1nc(-c2ccccc2)c(-c2ccccc2)o1`, the pIC50 was < 4.10.

For the compound `O=C(O)CCCCOc1ccccc1-c1nc(-c2ccccc2)c(-c2ccccc2)o1`, the pIC50 was < 4.11.

The compound `O=C(O)CCCCOc1cccc(-c2nc(-c3ccccc3)c(-c3ccccc3)o2)c1` showed a pIC50 of 5.34.

For the compound `O=C(O)CCCOc1ccc(Cc2nc(-c3ccccc3)c(-c3ccccc3)o2)cc1`, the negative logarithm of the IC50 (pIC50) was < 4.12.

Take `O=C(O)CCCCCCc1nc(-c2ccccc2)c(-c2ccccc2)o1`: the pIC50 is < 4.04.

For the compound `O=C(O)/C=C/c1cccc(CCc2nc(-c3ccccc3)c(-c3ccccc3)o2)c1`, the pIC50 was 6.18.

For the compound `O=C(O)CCCOc1ccccc1/C=C/c1nc(-c2ccccc2)c(-c2ccccc2)o1`, the pIC50 is < 4.12.

As to `O=C(O)C(CCCCCCCc1nc(-c2ccccc2)c(-c2ccccc2)o1)C(=O)O`, the pIC50 was < 4.12.

`O=C(O)CCCCOc1ccc(-c2nc(-c3ccccc3)c(-c3ccccc3)o2)cc1`: the negative logarithm of the IC50 (pIC50) is < 4.11.

As to `O=C(O)CCCOc1cccc(/C=C/c2nc(-c3ccccc3)c(-c3ccccc3)o2)c1`, the negative-log IC50 (pIC50) is < 4.12.

As to `CC(C)(Oc1cccc(CCc2nc(-c3ccccc3)c(-c3ccccc3)o2)c1)C(=O)O`, the negative logarithm of the IC50 (pIC50) was < 4.12.

Turning to `COc1ccc(/C=C/c2nc(-c3ccccc3)c(-c3ccccc3)o2)cc1OCC(=O)O`, the pIC50 is < 4.12.

As to `O=C(O)CCCOc1ccc(/C=C/c2nc(-c3ccccc3)c(-c3ccccc3)o2)cc1`, the pIC50 was < 4.12.

In the case of `O=C(O)CCc1cccc(CCc2nc(-c3ccccc3)c(-c3ccccc3)o2)c1`, the pIC50 is 4.80.

On to `O=C(O)CCCCCCCCCc1nc(-c2ccccc2)c(-c2ccccc2)o1`, for which the pIC50 is < 4.10.

With `O=C(O)CCCOc1ccccc1CCc1nc(-c2ccccc2)c(-c2ccccc2)o1`, the pIC50 was < 4.12.

Take `O=C(O)c1ccc(OCCCCc2nc(-c3ccccc3)c(-c3ccccc3)o2)cc1`: the negative-log IC50 (pIC50) was < 4.11.

With `O=C(O)COc1ccc(Cc2nc(-c3ccccc3)c(-c3ccccc3)o2)cc1`, the pIC50 is < 4.09.

Compound `O=C(O)/C=C/c1cccc(OCc2nc(-c3ccccc3)c(-c3ccccc3)o2)c1` showed a negative-log IC50 (pIC50) of 4.85.

Turning to `COc1ccc(CCc2nc(-c3ccccc3)c(-c3ccccc3)o2)cc1OCC(=O)O`, the pIC50 is < 4.12.

`COc1c(CCc2nc(-c3ccccc3)c(-c3ccccc3)o2)cccc1OCC(=O)O` showed a pIC50 of 5.85.

With `O=C(O)CCc1cccc(OCc2nc(-c3ccccc3)c(-c3ccccc3)o2)c1`, the negative-log IC50 (pIC50) is < 4.10.

On to `COc1ccc(OCC(=O)O)cc1/C=C/c1nc(-c2ccccc2)c(-c2ccccc2)o1`, for which the pIC50 is < 4.12.

Turning to `O=C(O)CCCOc1cccc(Cc2nc(-c3ccccc3)c(-c3ccccc3)o2)c1`, the pIC50 was < 4.12.

In turn, `O=C(O)c1ccc(OCCCc2nc(-c3ccccc3)c(-c3ccccc3)o2)cc1` had a negative-log IC50 (pIC50) of 4.40.

The compound `O=C(O)COc1ccc(CCc2nc(-c3ccccc3)c(-c3ccccc3)o2)cc1` had a negative logarithm of the IC50 (pIC50) of 5.05.

Regarding `O=C(O)COc1cccc(/C=C\c2nc(-c3ccccc3)c(-c3ccccc3)o2)c1`, the negative logarithm of the IC50 (pIC50) is 6.74.

`O=C(O)COc1ccc(/C=C/c2nc(-c3ccccc3)c(-c3ccccc3)o2)cc1`: the negative-log IC50 (pIC50) is 5.00.

The compound `O=C(O)COc1cccc(CSc2nc(-c3ccccc3)c(-c3ccccc3)o2)c1` gave a negative-log IC50 (pIC50) of 5.02.

On to `O=C(O)CCCOc1ccccc1-c1nc(-c2ccccc2)c(-c2ccccc2)o1`, for which the pIC50 is < 4.10.

Turning to `O=C(O)COc1cccc(OCc2nc(-c3ccccc3)c(-c3ccccc3)o2)c1`, the negative logarithm of the IC50 (pIC50) is 5.92.

Take `O=C(O)COc1ccccc1/C=C/c1nc(-c2ccccc2)c(-c2ccccc2)o1`: the negative logarithm of the IC50 (pIC50) was < 4.10.

For the compound `O=C(O)COc1cccc(C#Cc2nc(-c3ccccc3)c(-c3ccccc3)o2)c1`, the pIC50 was 4.22.

As for `O=C(O)CCCCc1nc(-c2ccccc2)c(-c2ccccc2)o1`, the negative logarithm of the IC50 (pIC50) is < 4.00.

`CC(Oc1cccc(CCc2nc(-c3ccccc3)c(-c3ccccc3)o2)c1)C(=O)O` (stereo not drawn) gave a pIC50 of 5.40.

Turning to `O=C(O)CCCCCCCc1nc(-c2ccccc2)c(-c2ccccc2)o1`, the negative logarithm of the IC50 (pIC50) was < 4.06.

With `O=C(O)CCCc1nc(-c2ccccc2)c(-c2ccccc2)o1`, the pIC50 is < 3.98.

Consider `O=C(O)COc1cccc(Cc2nc(-c3ccccc3)c(-c3ccccc3)o2)c1`, for which the pIC50 is < 4.09.

For the compound `COc1ccc(OCC(=O)O)cc1CCc1nc(-c2ccccc2)c(-c2ccccc2)o1`, the pIC50 was < 4.12.

Consider `O=C(O)CCCOc1cccc(-c2nc(-c3ccccc3)c(-c3ccccc3)o2)c1`, for which the negative-log IC50 (pIC50) is 4.10.

`O=C(O)CCCOc1ccc(-c2nc(-c3ccccc3)c(-c3ccccc3)o2)cc1`: the pIC50 is < 4.10.

Regarding `COc1c(/C=C/c2nc(-c3ccccc3)c(-c3ccccc3)o2)cccc1OCC(=O)O`, the pIC50 was 6.30.

For the compound `CCCCC[C@H](O)/C=C/[C@@H]1[C@H]2C/C(=C/CCCC(=O)O)O[C@H]2C[C@H]1O` [EPOPROSTENOL], the pIC50 is 5.10.

As for `CC#CCC(C)[C@H](O)/C=C/[C@@H]1[C@H]2C/C(=C/CCCC(=O)O)C[C@H]2C[C@H]1O` (stereo partly drawn) [ILOPROST], the pIC50 is 5.70.

With `O=C(O)CCCCCCCOc1nc(-c2ccccc2)c(-c2ccccc2)n1-c1ccccc1` [OCTIMIBATE], the pIC50 was 5.99.

Take `O=C(O)CCc1nc(-c2ccccc2)c(-c2ccccc2)o1` [OXAPROZIN]: the negative logarithm of the IC50 (pIC50) is < 4.00.
